Assay results: ChEMBL document CHEMBL1158007, “Steroidal glycosides from the bulbs of Allium jesdianum” (J Nat Prod, 1999)
Values after ≈ are worked out from the molar mass of the structure shown.

Assays:
[1] = system: T47D; assay: Growth inhibition of human T47D cells after 72 hrs by MTT assay; format: functional
[2] = system: ACHN; assay: Growth inhibition of human ACHN cells after 72 hrs by MTT assay; format: functional
[3] = system: COLO 205; assay: Growth inhibition of human COLO205 cells after 72 hrs by MTT assay; format: functional; conditions: COLO 205, 72 h
[4] = system: SNB-75; assay: Growth inhibition of human SNB-75 cells after 72 hrs by MTT assay; format: functional; conditions: SNB-75, 72 h
[5] = system: HL-60; assay: Cytotoxicity against human HL-60 cells after 72 hrs by MTT assay; format: functional, cell-based; conditions: HL-60, 72 h
Procedure, shortened: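 HL-60 cells grown in RPMI 1640 with 10% FBS, L-glutamine, penicillin and streptomycin, seeded at 3 × 10^4 cells/mL, and preincubated 24 h at 37 °C in 5% CO2. Sample in EtOH-H2O (1:1) added to a final 0.01-10 µg/mL, with vehicle-only controls, for 72 h. MTT added for 4 h, then formazan dissolved in DMSO and read at 550 nm. IC50 taken from the dose-response curve.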

[6] = system: LOX IMVI; assay: Growth inhibition of human LOX IMVI cells after 72 hrs by MTT assay; format: functional
[7] = system: RPMI-8226; assay: Growth inhibition of human RPMI 8226 cells after 72 hrs by MTT assay; format: functional; conditions: RPMI-8226, 72 h
[8] = system: SR; assay: Growth inhibition of human SR cells after 72 hrs by MTT assay; format: functional
[9] = system: MCF7; assay: Growth inhibition of human MCF7 cells after 72 hrs by MTT assay; format: functional; conditions: MCF7, 72 h
[10] = system: CAKI-1; assay: Growth inhibition of human Caki-1 cells after 72 hrs by MTT assay; format: functional; conditions: CAKI-1, 72 h
[11] = system: A549; assay: Growth inhibition of human A549 cells after 72 hrs by MTT assay; format: functional; conditions: A549, 72 h
[12] = system: UO-31; assay: Growth inhibition of human UO-31 cells after 72 hrs by MTT assay; format: functional; conditions: UO-31, 72 h
[13] = system: HL-60(TB); assay: Growth inhibition of human HL-60(TB) cells after 72 hrs by MTT assay; format: functional; conditions: HL-60, 72 h
[14] = system: SF-268; assay: Growth inhibition of human SF-268 cells after 72 hrs by MTT assay; format: functional; conditions: SF-268, 72 h
[15] = system: K562; assay: Growth inhibition of human K-562 cells after 72 hrs by MTT assay; format: functional; conditions: K562, 72 h, read-out: LC50 (the source's name)
[16] = system: TK-10; assay: Growth inhibition of human TK-10 cells after 72 hrs by MTT assay; format: functional; conditions: TK-10, 72 h
[17] = system: MDA-MB-231; assay: Growth inhibition of human MDA-MB-231cells after 72 hrs by MTT assay; format: functional; conditions: MDA-MB-231, 72 h
[18] = system: HT-29; assay: Growth inhibition of human HT-29 cells after 72 hrs by MTT assay; format: functional; conditions: HT-29, 72 h
[19] = system: CCRF-CEM; assay: Growth inhibition of human CCRF-CEM cells after 72 hrs by MTT assay; format: functional
[20] = system: NCI/ADR-RES; assay: Growth inhibition of human NCI/ADR-RES cells after 72 hrs by MTT assay; format: functional
[21] = system: OVCAR-4; assay: Growth inhibition of human OVCAR-4 cells after 72 hrs by MTT assay; format: functional; conditions: OVCAR-4, 72 h
[22] = read-out: LC50 (the source's name)

C[C@@H]1CC[C@@]2(OC1)O[C@H]1C[C@H]3[C@@H]4CC[C@H]5C[C@@H](O[C@@H]6O[C@H](CO)[C@H](O[C@@H]7O[C@H](CO)[C@@H](O)[C@H](O[C@@H]8OC[C@@H](O)[C@H](O)[C@H]8O)[C@H]7O[C@@H]7O[C@H](CO)[C@@H](O)[C@H](O)[C@H]7O)[C@H](O)[C@H]6O)[C@H](O)C[C@]5(C)[C@H]4CC[C@]3(C)[C@H]1[C@@H]2C
GI50 [1]: 5.4 µM
TGI [1]: 28 µM
CC50 [1, 22]: < 100 µM
GI50 [2]: 2.8 µM
TGI [2]: 12 µM
CC50 [2, 22]: 38 µM
GI50 [3]: 1.4 µM
TGI [3]: 32 µM
CC50 [3, 22]: < 100 µM
GI50 [4]: 14 µM
TGI [4]: 28 µM
CC50 [4, 22]: 59 µM
IC50 [5]: 1.5 µg/mL (≈ 1.43 µM)
GI50 [6]: 1.4 µM
TGI [6]: 7.9 µM
GI50 [7]: 0.79 µM
TGI [7]: 23 µM
CC50 [7, 22]: 81 µM
GI50 [8]: 63 µM
TGI [8]: < 100 µM
CC50 [8, 22]: < 100 µM
GI50 [9]: 0.3 µM
TGI [9]: 0.62 µM
CC50 [9, 22]: 1.9 µM
GI50 [10]: 1.4 µM
TGI [10]: 18 µM
CC50 [10, 22]: < 100 µM
GI50 [11]: 0.35 µM
CC50 [11, 22]: < 100 µM
GI50 [12]: 2.4 µM
TGI [12]: 12 µM
CC50 [12, 22]: 50 µM
GI50 [13]: 4.7 µM
TGI [13]: 48 µM
CC50 [13, 22]: < 100 µM
GI50 [14]: 13 µM
TGI [14]: 28 µM
CC50 [14, 22]: 59 µM
CC50 [15]: < 100 µM
GI50 [16]: 4.4 µM
TGI [16]: < 100 µM
CC50 [16, 22]: < 100 µM
GI50 [17]: 1.8 µM
TGI [17]: 13 µM
CC50 [17, 22]: 87 µM
GI50 [18]: 1.1 µM
TGI [18]: 3.1 µM
GI50 [19]: 0.25 µM
TGI [19]: 0.55 µM
CC50 [19, 22]: 2 µM
GI50 [20]: 2.8 µM
TGI [20]: 12 µM
CC50 [20, 22]: 46 µM
GI50 [21]: 2 µM
TGI [21]: 4.6 µM
CC50 [21, 22]: 13 µM
